Measurements published in ChEMBL document CHEMBL4706530, “Synthesis, inhibitory activity and in silico docking of dual COX/5-LOX inhibitors with quinone and resorcinol core” (Eur J Med Chem, 2020).
The source made the active and inactive calls.

Experiments:
[1] = target: T1, Polyunsaturated fatty acid 5-lipoxygenase (Homo sapiens, UniProt P09917); assay: Inhibition of human recombinant 5-LOX assessed as reduction in LTB4 level using 800 uM arachidonic acid as substrate preincubated with enzyme for 10 mins followed by substrate addition and measured after 10 mins by ELISA
T1 sequence (P09917 whole entry): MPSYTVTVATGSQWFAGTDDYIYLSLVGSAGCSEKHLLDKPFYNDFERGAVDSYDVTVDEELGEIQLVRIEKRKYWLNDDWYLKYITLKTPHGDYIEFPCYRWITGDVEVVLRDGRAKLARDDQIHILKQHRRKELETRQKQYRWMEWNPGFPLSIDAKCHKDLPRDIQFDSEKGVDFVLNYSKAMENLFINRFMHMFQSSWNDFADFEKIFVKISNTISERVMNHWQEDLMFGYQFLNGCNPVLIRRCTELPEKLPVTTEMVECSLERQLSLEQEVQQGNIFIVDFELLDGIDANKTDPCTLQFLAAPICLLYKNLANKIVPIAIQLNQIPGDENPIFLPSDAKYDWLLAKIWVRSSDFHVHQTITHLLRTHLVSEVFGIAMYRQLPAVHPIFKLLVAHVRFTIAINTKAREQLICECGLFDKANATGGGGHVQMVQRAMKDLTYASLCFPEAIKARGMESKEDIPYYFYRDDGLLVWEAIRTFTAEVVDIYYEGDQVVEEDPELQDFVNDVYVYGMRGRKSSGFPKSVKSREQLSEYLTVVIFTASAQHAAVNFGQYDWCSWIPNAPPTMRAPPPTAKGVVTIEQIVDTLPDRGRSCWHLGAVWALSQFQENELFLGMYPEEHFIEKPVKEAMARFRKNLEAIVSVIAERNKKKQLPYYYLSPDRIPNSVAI
How it was run: (§1)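 Human recombinant 5-LOX, 1 unit per reaction, in PBS pH 7.4 containing 1 mM Na2EDTA and 200 µM ATP. Compound in DMSO (DMSO blank) held 10 min at 4°C. CaCl2 added, reaction started with arachidonic acid (800 µM solution) for 10 min at 37°C. Formic acid stop, 1:15 dilution, LTB4 measured by ELISA as % inhibition versus blank. At least three experiments in at least duplicate.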

[2] = target: T2, Prostaglandin G/H synthase 1 (Ovis aries) (UniProt P05979); assay: Inhibition of ovine COX-1 assessed as reduction in PGE2 level using 10 uM arachidonic acid as substrate at 20 uM preincubated with enzyme for 5 mins followed by substrate addition and measured after 20 mins by ELISA relative to control; details: time 25.0 min
T2 sequence (whole entry): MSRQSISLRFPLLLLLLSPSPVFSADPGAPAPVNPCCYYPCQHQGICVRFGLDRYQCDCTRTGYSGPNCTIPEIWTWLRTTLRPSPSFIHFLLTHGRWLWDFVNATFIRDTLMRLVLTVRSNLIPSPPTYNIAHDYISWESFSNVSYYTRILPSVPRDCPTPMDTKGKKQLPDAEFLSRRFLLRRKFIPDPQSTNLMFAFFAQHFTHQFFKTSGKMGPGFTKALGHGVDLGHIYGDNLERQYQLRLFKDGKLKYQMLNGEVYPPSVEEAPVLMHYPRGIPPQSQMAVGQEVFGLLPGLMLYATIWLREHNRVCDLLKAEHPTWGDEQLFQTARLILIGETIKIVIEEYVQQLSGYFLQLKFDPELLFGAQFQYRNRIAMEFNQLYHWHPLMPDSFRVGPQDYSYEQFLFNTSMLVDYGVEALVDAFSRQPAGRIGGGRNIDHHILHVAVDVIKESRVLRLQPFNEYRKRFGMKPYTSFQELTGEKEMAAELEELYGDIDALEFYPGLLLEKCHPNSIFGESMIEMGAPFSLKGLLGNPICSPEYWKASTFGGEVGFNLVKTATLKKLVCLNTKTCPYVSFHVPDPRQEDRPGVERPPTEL
How it was run: (§2)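 Enzyme in 100 mM Tris pH 8.0 with 5 µM porcine hematin, 18 mM L-epinephrine and 50 µM Na2EDTA. Compound in DMSO (DMSO blank) 5 min at room temperature. Arachidonic acid (10 µM) added, 20 min at 37°C. Stopped with 10% formic acid, diluted 1:15, PGE2 measured by ELISA at 405 nm as % inhibition versus blank. At least three experiments in at least duplicate. Non-active below 50% inhibition at 20 µM.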

[3] = target: T3, Prostaglandin G/H synthase 2 (Homo sapiens) (UniProt P35354); assay: Inhibition of human recombinant COX-2 assessed as reduction in PGE2 level using 10 uM arachidonic acid as substrate at 20 uM preincubated with enzyme for 5 mins followed by substrate addition and measured after 20 mins by ELISA relative to control; details: time 25.0 min; how it was run: as §2
T3 sequence (whole entry): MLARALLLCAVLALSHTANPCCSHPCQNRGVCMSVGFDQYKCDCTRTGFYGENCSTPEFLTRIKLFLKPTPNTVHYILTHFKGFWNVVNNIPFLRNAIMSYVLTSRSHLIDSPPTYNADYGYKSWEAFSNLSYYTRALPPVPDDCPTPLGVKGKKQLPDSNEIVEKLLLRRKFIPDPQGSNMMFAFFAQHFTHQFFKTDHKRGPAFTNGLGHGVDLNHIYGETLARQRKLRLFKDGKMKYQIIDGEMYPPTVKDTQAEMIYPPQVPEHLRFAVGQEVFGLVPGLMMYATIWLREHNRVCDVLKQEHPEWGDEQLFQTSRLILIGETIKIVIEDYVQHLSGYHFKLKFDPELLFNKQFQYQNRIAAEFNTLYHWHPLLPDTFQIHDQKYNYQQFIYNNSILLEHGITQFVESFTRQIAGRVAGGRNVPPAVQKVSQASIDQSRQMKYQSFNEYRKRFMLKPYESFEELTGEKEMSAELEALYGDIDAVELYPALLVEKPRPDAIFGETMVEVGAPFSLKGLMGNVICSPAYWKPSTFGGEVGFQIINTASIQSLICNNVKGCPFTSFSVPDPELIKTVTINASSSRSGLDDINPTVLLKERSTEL

[4] = target: T4, Prostaglandin G/H synthase 2 (Homo sapiens, UniProt P35354); assay: Inhibition of human recombinant COX-2 assessed as reduction in PGE2 level using 10 uM arachidonic acid as substrate preincubated with enzyme for 5 mins followed by substrate addition and measured after 20 mins by ELISA
T4 sequence (P35354 whole entry): T3 sequence (whole entry)

[5] = target: T1, Polyunsaturated fatty acid 5-lipoxygenase; assay: Inhibition of human recombinant 5-LOX assessed as reduction in LTB4 level using 5 to 80 uM arachidonic acid as substrate preincubated with enzyme for 10 mins followed by substrate addition and measured after 10 mins by ELISA
How it was run: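 Human recombinant 5-LOX, 1 unit per reaction, in PBS pH 7.4 with 1 mM Na2EDTA and 200 µM ATP. Compound in DMSO preincubated 10 min at 4°C. CaCl2 added, then arachidonic acid at final 5, 20 or 80 µM, 10 min at 37°C. Stopped with 10% formic acid, diluted 1:15, LTB4 measured by ELISA. Inhibition calculated versus blank at the matching AA level.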

[6] = target: T5, Prostaglandin G/H synthase 1 (Ovis aries, UniProt P05979); assay: Competitive inhibition of ovine COX-1 assessed as reduction in PGE2 level using 50 nM arachidonic acid as substrate preincubated with enzyme for 5 mins followed by substrate addition and measured after 20 mins by ELISA
T5 sequence (P05979 whole entry): T2 sequence (whole entry)
How it was run: (§3)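 Substrate-dependence test. Enzyme in 100 mM Tris pH 8.0 with 5 µM porcine hematin, 18 mM L-epinephrine and 50 µM Na2EDTA. Compound in DMSO (DMSO blank) preincubated 5 min at room temperature. Arachidonic acid added to final 50, 250 or 1250 nM, then 20 min at 37°C. Stopped with 10% formic acid, diluted 1:15, PGE2 quantified by ELISA at 405 nm. Inhibition calculated versus blank at the same AA level.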

[7] = target: T5, Prostaglandin G/H synthase 1; assay: Competitive inhibition of ovine COX-1 assessed as reduction in PGE2 level using 1250 nM arachidonic acid as substrate preincubated with enzyme for 5 mins followed by substrate addition and measured after 20 mins by ELISA; how it was run: as §3
[8] = Antioxidant activity assessed as radical scavenging activity at 400 uM measured after 30 mins by DPPH assay; assay type: functional
How it was run: (§4)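 Test compounds in methanol, two-fold serial dilution to final 3.125–400 µM, incubated 30 min with DPPH in methanol (stated final […]) at room temperature in the dark. Absorbance read at 517 nm. Trolox and L-ascorbic acid served as positive references. Activity expressed as EC50.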

[9] = target: T5, Prostaglandin G/H synthase 1; assay: Inhibition of ovine COX-1 assessed as reduction in PGE2 level using 10 uM arachidonic acid as substrate preincubated with enzyme for 5 mins followed by substrate addition and measured after 20 mins by ELISA; how it was run: as §2
[10] = Selectivity index, ratio of IC50 for ovine COX-1 to IC50 for human recombinant COX-2
[11] = target: T5, Prostaglandin G/H synthase 1; assay: Competitive inhibition of ovine COX-1 assessed as reduction in PGE2 level using 250 nM arachidonic acid as substrate preincubated with enzyme for 5 mins followed by substrate addition and measured after 20 mins by ELISA; how it was run: as §3
[12] = Antioxidant activity assessed as radical scavenging activity measured after 30 mins by DPPH assay; assay type: functional; how it was run: as §4
[13] = target: T6, Polyunsaturated fatty acid 5-lipoxygenase (Homo sapiens) (UniProt P09917); assay: Inhibition of human recombinant 5-LOX assessed as reduction in LTB4 level using 800 uM arachidonic acid as substrate at 5 uM preincubated with enzyme for 10 mins followed by substrate addition and measured after 10 mins by ELISA relative to control; details: time 20.0 min
T6 sequence (whole entry): T1 sequence (P09917 whole entry)
How it was run: as §1, with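 “duplicate. Non-active cutoff below 50% inhibition at 5 µM.” for “duplicate.”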

SMILES | IC50 [1] [µM] | IC50 [4] [µM] | IC50 [9] [µM] | Ratio IC50 [10] | other results
CCCCCc1cc(OC(C)=O)cc(OC)c1OC(C)=O | 1.09 | – | – | – | inhibition [2]: < 50%; inhibition [3]: < 50%
CCCCCCCCCCCC1=CC(=O)C=C(OC)C1=O | 0.34 | 0.57 | 1.07 | 1.88 | IC50 [5]: 0.71 µM; IC50 [6]: 0.8 µM; IC50 [7]: > 20 µM; Activity [8]: inactive; IC50 [11]: 2.77 µM
CCCCCCCCCCCCCCCC1=CC(=O)C=C(OC)C1=O | 0.79 | 8.97 | – | – | inhibition [2]: < 50%
COC1=CC(=O)C=C(Br)C1OC(C)=O (configuration not stated) | 0.17 | – | – | – | EC50 [12]: 45.6 µM; inhibition [2]: < 50%; inhibition [3]: < 50%
CCCCCCCCCCCCCCCc1cc(O)cc(O)c1 [CARDOL] | – | 2.36 | 5.61 | 2.38 | inhibition [13]: < 50%
O=C1O[C@H]([C@@H](O)CO)C(O)=C1O [ASCORBIC ACID] | – | – | – | – | EC50 [12]: 31.1 µM
CCCCCC1=CC(=O)C=C(OC)C1=N | 1.01 | 5.82 | 15.8 | 2.71 | –
CCCCCc1cc(O)cc(OC)c1 | – | 15.9 | – | – | inhibition [2]: < 50%; inhibition [13]: < 50%
COC1=CC(=O)C=C(Br)C1=O | 1.67 | 4.48 | 15.6 | 3.47 | –
CCCCCC1=CC(=O)C=C(OC)C1=O [Primin] | 1.37 | 1.9 | 18.9 | 9.96 | –
CCCCCCCCCCCCCc1cc(O)cc(O)c1 | – | 2.74 | 2.38 | 0.87 | inhibition [13]: < 50%
CCCCCCCCCCCCCc1cc(OC(C)=O)cc(OC)c1OC(C)=O | 1.02 | – | – | – | inhibition [2]: < 50%; inhibition [3]: < 50%
Cc1c(C)c2c(c(C)c1O)CCC(C)(C(=O)O)O2 (configuration not stated) [TROLOX] | – | – | – | – | EC50 [12]: 32.5 µM
COc1cc(O)cc(Br)c1O | 1.14 | 4.81 | 6.11 | 1.27 | –
CCCCCc1cc(O)cc(O)c1 [WHILE OLIVETOL] | – | 17.3 | 13.6 | 0.79 | inhibition [13]: < 50%
CCCCCCCCCCCCCc1cc(O)cc(OC)c1O | 1.49 | 1.55 | 3.38 | 2.18 | –
CCCCCc1cc(O)cc(OC)c1O | 0.94 | – | – | – | inhibition [2]: < 50%; inhibition [3]: < 50%
CCCCCc1cccc(OC)c1O | 3.72 | 4.65 | 5.42 | 1.17 | –
CCCCCCCCCCCCCCCc1cc(O)cc(OC)c1O | 0.14 | 2.71 | 2.65 | 0.98 | –
CCCCCCCCCCCCCC1=CC(=O)C=C(OC)C1=O | 1.05 | 0.88 | 0.25 | – | –
CCCCCCCCCCCc1cc(O)cc(OC)c1O | 0.28 | 0.55 | 1.07 | 1.95 | –
